Common to all, as to type: functional
The species entered for assay [1] is Mus musculus. Kind of assay: Peroral dose required to reduce by 50% the score of excitatory behavior induced by intrathecal injection of ferrous chloride in mice. Particulars: central, read-out: ID50 (the source's name). Put shortly:
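Male Slc:ICR mice, 5 weeks old, 10 per dose. Compound given orally 30 min before intrathecal 5 μL of 50 mM FeCl2 in saline (between L6 and S1). Vehicle was water, or 0.5% gum arabic suspension. Behaviour scored 0–5 (biting to death) from 15 min to 1 h. ID50 from three or four doses, relative to vehicle score.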

For assay [2], the system named is Mus musculus. Kind of assay: Percentage increase of locomotor activity in mice at dose of 0.1 mg/kg dihydrochloride (10 mice were used). In short, it runs like this: (§1)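 Male ICR mice, 5 weeks, 25–35 g, acclimated 90 min. (S)- or (R)-dihydrochloride given ip in 5% gum arabic. Methamphetamine 1 mg/kg ip in saline given 30 min later. Locomotor activity recorded afterwards and expressed relative to saline–methamphetamine controls; two-tailed Student's t-test.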

The test system of assay [3] is Mus musculus. Kind of assay: Percentage increase of locomotor activity in mice at dose of 0.3 mg/kg dihydrochloride (9 mice were used). In short, it runs like this: as §1
Assay [4] deals with Mus musculus. Kind of assay: Percentage increase of locomotor activity in mice at dose of 1 mg/kg apomorphine (11 mice were used). Put shortly: (§2)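 Male ICR mice, 5 weeks. Dihydrochloride given ip 30 min before apomorphine 1 mg/kg sc, the hypermotility inducer used in place of methamphetamine. Spontaneous motor activity monitored afterwards; two-tailed Student's t-test.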
For assay [5], the system named is Mus musculus. Kind of assay: Percentage increase of locomotor activity in mice at dose of 1 mg/kg dihydrochloride (9 mice were used).
The subject of assay [6] is Mus musculus. Kind of assay: Locomotor activity was measured for 1 hour after administration of 0.1 mg/kg dihydrochloride in mice (10 mice were used). In short, it runs like this:
as §1

Assay [7] concerns Mus musculus. Kind of assay: Locomotor activity was measured for 1 hour after administration of 0.3 mg/kg dihydrochloride in mice (9 mice were used). In short, it runs like this:
as §1

In assay [8] the test system is Mus musculus. Kind of assay: Locomotor activity was measured for 1 hour after administration of 1 mg/kg apomorphine in mice (11 mice were used). Put shortly: as §2
Assay [9] deals with Mus musculus. Kind of assay: Locomotor activity was measured for 1 hour after administration of 1 mg/kg dihydrochloride in mice (9 mice were used). In short, it runs like this: as §1
For assay [10], the species on record is Mus musculus. Kind of assay: Percentage increase of locomotor activity in mice.
Assay [11] deals with Mus musculus. Kind of assay: Locomotor activity was measured in mice after 1 hour administration of methamphetamine. On the set-up: unit not given here.
The species entered for a further assay is Rattus norvegicus. Kind of assay: Inhibition of lipid peroxidation by rat liver microsomes. On the set-up: concentration or dose not given beside the values. The settings on record: dose or concentration not given here. Put shortly:
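Rat liver microsomes (S-9), 0.3 mg protein in 40 mM Tris-malate pH 7.4. Peroxidation started with a 1:1 mix of FeCl2 (0.25 mM) and NADPH (3 mM), then 1 h at 37 °C. Compound in DMSO added before incubation, tested up to 1 μM final. Thiobarbituric acid method read-out. Activity relative to DMSO vehicle; IC50 from four concentrations by nonlinear regression, otherwise % inhibition at 1 μM.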
For orientation: Liver microsomes are vesicles of endoplasmic reticulum, rich in cytochrome P450 enzymes.

The subject of assay [12] is Mus musculus. Kind of assay: Percentage increase of locomotor activity in mice at a dose of 1 mg/kg dihydrochloride (15 mice were used). In short, it runs like this:
as §1

The subject of assay [13] is Mus musculus. Kind of assay: Percentage increase of locomotor activity in mice at a dose of 10 mg/kg dihydrochloride (16 mice were used). In short, it runs like this: as §1
Assay [14] relates to Mus musculus. Kind of assay: Percentage increase of locomotor activity in mice at a dose of 3 mg/kg dihydrochloride (13 mice were used). In short, it runs like this: as §1
Assay [15] deals with Mus musculus. Kind of assay: Locomotor activity was measured for 1 hour after administration of 1 mg/kg of dihydrchloride in mice (15 mice were used). In short, it runs like this: as §1
For assay [16], the system named is Mus musculus. Kind of assay: Locomotor activity was measured for 1 hour after administration of 10 mg/kg of dihydrchloride in mice (16 mice were used). Put shortly:
as §1

Assay [17] relates to Mus musculus. Kind of assay: Locomotor activity was measured for 1 hour after administration of 3 mg/kg of dihydrchloride in mice (13 mice were used). Put shortly:
as §1

As usually defined, the inhibition is the drop in the measured response relative to a control, in per cent.

As for `Cc1c(C)c2c(c(C)c1N)C[C@@](C)(CN1CCC(c3ccccc3)CC1)O2`, the ED50 in the assay listed under Mus musculus [1] was determined as 10.8 mg/kg. The Increase with Mus musculus [2] is recorded as 113.2%; in the assay on Mus musculus [3] it was 54.4%; in the assay with Mus musculus [4], 124.5%; in the assay on Mus musculus [5] it was 35.1%. The Locomotor activity with Mus musculus [6] was determined as 2103; in the assay on Mus musculus [7], 1102; in the assay on Mus musculus [8] it was 841; in the assay with Mus musculus [9], 773.

In the assay listed under Mus musculus [10], `Cc1c(C)c2c(c(C)c1N)CC(C)(Cn1ccnc1)O2` (stereo not given) came in with an Increase of 155.1%. Further, in the assay listed under Mus musculus [1], the ED50 is 25 mg/kg. The molecule further had a Locomotor activity in the assay on Mus musculus [11] of 3950. In the assay filed under Rattus norvegicus, this molecule came in with an inhibition of 6%.

Consider `Cc1c(C)c2c(c(C)c1N)CC(C)(CN1CCN(C)CC1)O2` (stereo not given), for which, in the assay filed under Mus musculus [10], the Increase amounted to 181.1%. In addition, the ED50 in the assay listed under Mus musculus [1] came out at 25.3 mg/kg. The Locomotor activity in the assay on Mus musculus [11] amounted to 3154. The molecule further gave an inhibition in the assay filed under Rattus norvegicus of 10%.

`Cc1c(C)c2c(c(C)c1N)C(c1cccnc1)C(C)(C)O2` (stereo not given): the Increase in the assay filed under Mus musculus [10] came out at 52.1%. For the same molecule, the ED50 in the assay filed under Mus musculus [1] was 32.1 mg/kg. The molecule also had a Locomotor activity in the assay on Mus musculus [11] of 1488. For the same molecule, in the assay listed under Rattus norvegicus, the inhibition stood at 22%.

On to `Cc1c(C)c2c(c(C)c1N)C[C@](C)(CN1CCC(c3ccccc3)CC1)O2`, for which, in the assay listed under Mus musculus [1], the ED50 is 11.6 mg/kg. For the same molecule, the Increase in the assay on Mus musculus [12] was 129%; in the assay on Mus musculus [13], 67.7%; in the assay on Mus musculus [14], 169%. Moreover, the Locomotor activity in the assay with Mus musculus [15] was determined as 1472; in the assay with Mus musculus [16], 889; in the assay with Mus musculus [17] it was 1852.

The molecule `Cc1c(C)c2c(c(C)c1N)CC(C)(CSc1nccn1C)O2` (stereo not given) gave an Increase in the assay filed under Mus musculus [10] of 104.2%. The ED50 in the assay filed under Mus musculus [1] was determined as 37.1 mg/kg. Moreover, in the assay with Mus musculus [11], the Locomotor activity amounted to 2228. For the same molecule, the inhibition in the assay filed under Rattus norvegicus amounted to 11%.

For the molecule `Cc1c(C)c2c(c(C)c1N)CC(C)(CN1CCCCC1)O2` (stereo not given), in the assay filed under Mus musculus [10], the Increase came out at 93.7%. The ED50 in the assay listed under Mus musculus [1] is 11.7 mg/kg. The same molecule came in with a Locomotor activity in the assay with Mus musculus [11] of 2960. This molecule also came in with an inhibition in the assay filed under Rattus norvegicus of 18%.

In the assay listed under Mus musculus [10], `Cc1c(C)c2c(c(C)c1N)CC(C)(CCN(C)C)O2` (stereo not given) returned an Increase of 115.2%. Besides, the ED50 in the assay listed under Mus musculus [1] was determined as 19 mg/kg. Further, the Locomotor activity in the assay on Mus musculus [11] is listed as 2129. In addition, the inhibition in the assay listed under Rattus norvegicus amounted to 4%.

These data come from ChEMBL document CHEMBL1129943, “5-aminocoumarans: dual inhibitors of lipid peroxidation and dopamine release with protective effects against central nervous system trauma and ischemia” (J Med Chem, 1997).
